These results are taken from publication PMC7106486 (Science translational medicine, 2019).

Assay [1] deals with S. aureus USA300 LAC agr type I P3-YFP. As to the kind of experiment: S. aureus agr activity, P3-YFP reporter, in vitro. Format: cell-based. The conditions noted are these: synthetic peptide, overnight culture.
In assay [2] the test system is Klk6 and cytokine (Il6, Il17a, Il17f) mRNA in murine skin. As to the kind of experiment: Klk6 and cytokine mRNA expression on murine skin. The conditions noted are these: synthetic autoinducing peptide 10 μg with S. aureus 1 × 10^7 CFU, 48 hours. Format: in vivo, mouse C57BL/6. In outline: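 Male C57BL/6 mice, 8 weeks old, shaved and Nair-depilated (2 min), then rested 48 h. S. aureus USA300 LAC (agr type I, from 18 h cultures in 3% TSB at 37°C), 1 × 10^7 CFU in 3% TSB (100 μl), applied with synthetic autoinducing peptide (10 μg, DMSO) on 2-cm2 gauze under Tegaderm to back skin for 48 h. Applied CFU confirmed next day; n = 5.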

Assay [3] has as its system murine back skin treated with S. aureus. The assay can be described thus: Transepidermal water loss. The class given is in vivo, mouse C57BL/6. The conditions noted are these: synthetic autoinducing peptide 10 μg with S. aureus 1 × 10^7 CFU, 48 hours. In outline:
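Back skin of 8-week male C57BL/6 mice depilated (shave plus Nair 2 min), allowed 48 h barrier recovery. S. aureus USA300 LAC agr type I (1 × 10^7 CFU, 100 μl 3% TSB) plus synthetic autoinducing peptide (10 μg, DMSO) applied on 2-cm2 gauze under Tegaderm for 48 h. Transepidermal water loss measured by Tewameter on treated skin; n = 5.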

Assay [4] relates to clinical S. aureus strains expressing PSMα. As to the kind of experiment: Protection against clinical S. aureus strains expressing PSMα.

Take “S-Y-N-V-c(C-G-G-Y-F) [S. hominis C5 autoinducing peptide]”: the “inhibition of S. aureus agr activity (in words)” value in assay [1] is “potently inhibited S. aureus agr activity in a dose-dependent manner”; in assay [1] (listed as SYNVCGGYF), “highly potent inhibitor of S. aureus agr activity”. In addition, the “Klk6 expression on murine skin (in words)” value in assay [2] is listed as “inhibited TEWL, Klk6”. Moreover, the “TEWL on murine skin (in words)” value in assay [3] is listed as “inhibited TEWL”. Besides, the “protection against clinical S. aureus strains (in words)” value in assay [4] is “protective against clinical S. aureus strains expressing PSMα”.
